Data taken from ChEMBL document CHEMBL4342471, “Discovery of Thieno[2,3-d]pyrimidine-Based Hydroxamic Acid Derivatives as Bromodomain-Containing Protein 4/Histone Deacetylase Dual Inhibitors Induce Autophagic Cell Death in Colorectal Carcinoma Cells” (J Med Chem, 2020).
The source made the active and inactive calls. The calls are words filed in the database; no cut-off is given here.

How the values were obtained:
HCT-116 [1] = experiment: Inhibition of colony formation in human HCT116 cells at 0.2 to 0.5 uM incubated for 24 hrs; type: functional, cell-based
Procedure, shortened: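 HCT-116 colony formation assessed after treatment at 0.2 or 0.5 µM.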

HCT-116 [2] = experiment: Induction of apoptosis in human HCT116 cells assessed as necrotic cells at 0.5 uM by Annexin-V FITC/propidium iodide staining-based flow cytometry (reference value: 0.304 %); type: functional
[3] = biological target: Bromodomain-containing protein 3 (Homo sapiens, UniProt Q15059); experiment: Inhibition of human recombinant His-tagged BRD3 BD2 domain expressed in Escherichia coli BL21(DE3)-R3-pRARE2 cells by AlphaScreen assay
Sequence of Bromodomain-containing protein 3 (Q15059 whole entry, the tested form may be a part): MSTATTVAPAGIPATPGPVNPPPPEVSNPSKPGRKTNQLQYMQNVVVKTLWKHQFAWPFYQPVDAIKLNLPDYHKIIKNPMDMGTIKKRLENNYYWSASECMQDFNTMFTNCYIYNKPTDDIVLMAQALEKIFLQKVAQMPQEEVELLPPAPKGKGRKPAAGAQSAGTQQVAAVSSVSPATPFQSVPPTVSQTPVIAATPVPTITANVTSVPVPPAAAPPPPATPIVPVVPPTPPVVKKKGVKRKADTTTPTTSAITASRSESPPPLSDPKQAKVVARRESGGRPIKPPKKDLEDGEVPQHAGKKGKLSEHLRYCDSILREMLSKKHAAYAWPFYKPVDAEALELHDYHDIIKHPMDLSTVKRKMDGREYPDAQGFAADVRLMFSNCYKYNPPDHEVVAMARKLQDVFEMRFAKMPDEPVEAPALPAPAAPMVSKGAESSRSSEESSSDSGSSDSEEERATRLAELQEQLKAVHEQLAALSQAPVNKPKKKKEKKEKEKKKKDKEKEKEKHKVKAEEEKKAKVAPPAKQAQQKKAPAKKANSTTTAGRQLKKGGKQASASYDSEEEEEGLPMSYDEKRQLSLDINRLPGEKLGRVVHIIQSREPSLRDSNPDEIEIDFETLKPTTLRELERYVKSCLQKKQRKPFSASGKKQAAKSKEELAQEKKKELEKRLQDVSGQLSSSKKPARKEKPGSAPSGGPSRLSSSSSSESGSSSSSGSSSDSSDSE

Histone deacetylase 2 = Histone deacetylase 2 (Homo sapiens, UniProt Q92769)
Sequence of Histone deacetylase 2 (Q92769 whole entry): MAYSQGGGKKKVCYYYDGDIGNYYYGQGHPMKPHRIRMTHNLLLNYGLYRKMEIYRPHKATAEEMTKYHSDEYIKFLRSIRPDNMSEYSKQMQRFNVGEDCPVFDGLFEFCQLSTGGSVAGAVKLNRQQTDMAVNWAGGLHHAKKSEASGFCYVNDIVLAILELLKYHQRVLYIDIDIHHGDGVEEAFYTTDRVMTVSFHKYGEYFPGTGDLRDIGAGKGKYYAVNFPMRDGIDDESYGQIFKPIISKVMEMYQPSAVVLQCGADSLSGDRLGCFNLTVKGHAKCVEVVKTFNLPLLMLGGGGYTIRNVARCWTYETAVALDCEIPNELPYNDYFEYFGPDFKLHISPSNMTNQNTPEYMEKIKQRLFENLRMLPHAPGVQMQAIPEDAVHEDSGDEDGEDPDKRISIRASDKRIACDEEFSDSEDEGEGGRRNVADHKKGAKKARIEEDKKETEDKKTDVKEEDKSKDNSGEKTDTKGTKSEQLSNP

[4] = Half life in Sprague-Dawley rat at 30 mg/kg, iv administered as bolus dose measured up to 1440 mins by UPLC-QTOF/MS analysis; type: ADME, organism-based; settings: in vivo
[5] = biological target: Bromodomain-containing protein 4 (Homo sapiens, UniProt O60885); experiment: Inhibition of BRD4 in human HCT116 cells assessed as induction of autophagy by measuring p62 degradation at 0.5 uM measured after 24 hrs by Western blot analysis; type: cell-based
HCT-116 [6] = experiment: Effect on histone H3 expression level in human HCT116 cells at 0.2 to 0.5 uM measured after 24 hrs by Western blot analysis; type: functional, cell-based

IC50 [3]: > 20000 nM | IC50 (Histone deacetylase 2): 58 nM | inhibition [5]: Active
SMILES: Cc1cc(-c2nc3sc4c(c3c(=O)[nH]2)CCN(C)C4)cc(C)c1OCCCCCC(=O)NO
inhibition (HCT-116 [1]): Active | Activity (HCT-116 [2]): 9.75% | half-life [4]: 2.48 h | Activity (HCT-116 [6]): inactive
